Calb biofilm kill = clotrimazole potentiators killing C. albicans biofilm, primary screen, 4-compound mixtures. C. albicans biofilm persisters + clotrimazole, fluorescence viability; primary screen in compound mixtures of four per well. AID 1242, 2008. inhibition, % at 7.6 µM. actives 0.02% (n = 120,000);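 active = inhibition above 30.3% in the primary screen of four-compound pools, then above 30% when the compound was retested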;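 note: compounds exposed to preformed 24 h biofilms for 48 h; 0% = untreated biofilm control and 100% = clotrimazole plus chlorhexidine kill blank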
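Test system: C. albicans biofilms. Buffer or medium: RPMI/MOPS medium, pH 7.0. Timing: 48 h compound exposure at 37 °C. Technique: Alamar Blue fluorescence. Evaluation: percent inhibition of biofilm viability.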
TNAP inh no acc = human TNAP enzyme inhibitors, primary screen, biochemical, luminescent, no phosphate acceptor, uHTS | AID 1012, 2008 | Alkaline phosphatase, tissue-nonspecific isozyme (Homo sapiens), P05186 | actives 0.26% (n = 200,000) | purified TNAP, CDP-star luminescence, 30 min | inhibition, % at 20 µM;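 active = tissue-nonspecific alkaline phosphatase inhibition above about 50% at 20 µM in the single-dose screen, limit read from the data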;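 note: 0% = DMSO negative control and 100% = EDTA positive control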
Target sequence (P05186 whole entry, looked up): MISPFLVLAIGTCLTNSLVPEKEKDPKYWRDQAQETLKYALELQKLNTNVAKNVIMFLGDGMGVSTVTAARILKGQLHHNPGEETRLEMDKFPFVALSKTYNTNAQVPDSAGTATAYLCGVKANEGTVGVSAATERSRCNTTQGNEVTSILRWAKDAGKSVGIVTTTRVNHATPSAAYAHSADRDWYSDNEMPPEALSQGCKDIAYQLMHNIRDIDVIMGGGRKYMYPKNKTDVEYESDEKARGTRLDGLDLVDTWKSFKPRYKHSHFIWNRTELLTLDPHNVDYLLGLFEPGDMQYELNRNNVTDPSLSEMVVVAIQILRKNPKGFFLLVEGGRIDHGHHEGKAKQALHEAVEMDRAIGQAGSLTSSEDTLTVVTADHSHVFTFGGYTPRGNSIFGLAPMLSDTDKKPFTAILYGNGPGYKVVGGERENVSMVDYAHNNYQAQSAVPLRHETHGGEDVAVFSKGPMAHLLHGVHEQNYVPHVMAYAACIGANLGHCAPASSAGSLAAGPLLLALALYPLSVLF
TNAP act hi DEA = TNAP activators at high phosphate acceptor level, primary screen, biochemical, luminescence, uHTS; Alkaline phosphatase, tissue-nonspecific isozyme (Homo sapiens), P05186; purified TNAP, CDP-star luminescence, 1 M DEA, 30 min; active compounds read high; 0 = EDTA background, 1 = DMSO-only activity; activation factor at 20 µM; 200,000 tested, under 10 active;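 active = activation factor at least 2 at 20 µM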
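Dosing: 20 µM single point. System: human TNAP. Amount: TNAP 1/800 final. Incubation: 30 min, room temperature. Read-out: TNAP activation factor scaled between EDTA and DMSO control wells. Signal: luminescence from CDP-star hydrolysis. Medium: 1 M DEA, pH 9.8, Mg2+, Zn2+. Control set: EDTA negative control, DMSO positive control.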
TNAP inh hi DEA = human TNAP enzyme inhibitors, primary screen, biochemical, luminescent, high phosphate acceptor level, uHTS. Alkaline phosphatase, tissue-nonspecific isozyme (Homo sapiens), P05186. purified TNAP, CDP-star luminescence, 1 M DEA. inhibition, % at 20 µM. actives 0.03% (n = 200,000);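 active = over 50% inhibition of tissue-nonspecific alkaline phosphatase at 20 µM in the single-dose screen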;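 note: plate controls were DMSO wells for no effect and EDTA-quenched wells as full inhibition for full effect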
An asterisk follows results filed as active. Compounds with a hit are over-represented: about 0.26% of the library has one in this group of screens.

How did Cn1cc(CN(CCO)Cc2cccs2)c(-c2ccccc2F)n1 do in these assays?
Calb biofilm kill: 25; TNAP inh no acc: -8; TNAP act hi DEA: 1.1; TNAP inh hi DEA: -6

How did COc1ccccc1N1CCN(/N=C/c2ccc(O)c(O)c2)CC1 do in these assays?
Calb biofilm kill: -2; TNAP inh no acc: 54*; TNAP act hi DEA: 1; TNAP inh hi DEA: 1

How did CCCCCCCCCCCCOC(=O)C[N+](C)(C)C do in these assays?
Calb biofilm kill: 15

Results for CCOC(=O)CSC1=NC(=O)/C(=C/c2ccc(OC)cc2)S1 ?
Calb biofilm kill: 6; TNAP inh no acc: -22; TNAP act hi DEA: 1; TNAP inh hi DEA: 4

What do the screens show for `O=C(CSc1n[nH]c(-c2ccccc2F)n1)NCC(=O)Nc1ccc(F)c(F)c1F`?
Calb biofilm kill: 14; TNAP inh no acc: 89*; TNAP act hi DEA: 1; TNAP inh hi DEA: 2

What do the screens show for `CCOC(=O)c1nn(-c2ccc(F)cc2)c2nc(Nc3ccccc3)cc(=O)n12`?
Calb biofilm kill: 16; TNAP inh no acc: -7; TNAP act hi DEA: 1.1; TNAP inh hi DEA: -6

Results for CCN(CC)S(=O)(=O)c1cccc(N=Nc2c(O)c3ccccc3oc2=O)c1 ?
Calb biofilm kill: 10

What do the screens show for `O=C(O)c1cccc(CSc2ncccn2)c1`?
TNAP inh no acc: -15; TNAP act hi DEA: 1; TNAP inh hi DEA: -4

Results for O=C(COc1ccccc1C(=O)N/N=C\c1ccc(O)c(O)c1)N/N=C/c1ccc(O)c(O)c1 ?
TNAP inh no acc: 92*; TNAP act hi DEA: 0.4; TNAP inh hi DEA: 60*

What do the screens show for `COc1ccc2c(CC(=O)Nc3cccc(S(=O)(=O)N4CCOCC4)c3)coc2c1`?
Calb biofilm kill: 14; TNAP inh no acc: -9; TNAP act hi DEA: 1; TNAP inh hi DEA: 4

Results for COCCn1c(SCC(=O)Nc2ccc(Cl)cn2)nnc1-c1ccncc1 ?
Calb biofilm kill: 13; TNAP inh no acc: -14; TNAP act hi DEA: 1; TNAP inh hi DEA: -3

What do the screens show for `O=C(N/N=C/c1ccco1)c1cc(-c2ccc(Cl)s2)[nH]n1`?
Calb biofilm kill: 9; TNAP inh no acc: 54*; TNAP act hi DEA: 0.8; TNAP inh hi DEA: 15

How did Cn1ncc2c1ncn1nc(COc3ccc4ccccc4c3)nc21 do in these assays?
TNAP inh no acc: -15; TNAP act hi DEA: 1; TNAP inh hi DEA: -3

What do the screens show for `COc1cc(/C=C2/C(=O)c3cccc([N+](=O)[O-])c3C2=O)c(Br)cc1O`?
Calb biofilm kill: 13; TNAP inh no acc: 66*; TNAP act hi DEA: 0.6; TNAP inh hi DEA: 35

What do the screens show for `O=C(O)c1cccc(CSc2n[nH]c(-c3ccc(Cl)cc3Cl)n2)c1`?
Calb biofilm kill: 17; TNAP inh no acc: 96*; TNAP act hi DEA: 1; TNAP inh hi DEA: 4

What do the screens show for `Cn1ncc2c1ncn1nc(CCc3ccccc3)nc21`?
TNAP inh no acc: 59*; TNAP act hi DEA: 1; TNAP inh hi DEA: 3

What do the screens show for `O=C1/C(=C/c2ccc(O)c(O)c2)SC(=S)N1Nc1ccccc1`?
Calb biofilm kill: 14; TNAP inh no acc: 94*; TNAP act hi DEA: 0.1; TNAP inh hi DEA: 88*

Results for COc1cc(/C=C2/SC(=S)N(CC3CCCO3)C2=O)ccc1O (configuration not stated) ?
Calb biofilm kill: 9; TNAP inh no acc: 36; TNAP act hi DEA: 0.4; TNAP inh hi DEA: 56*

Results for CC(C)c1cc(C(=O)N/N=C/c2ccco2)n[nH]1 ?
Calb biofilm kill: 7; TNAP inh no acc: 61*; TNAP act hi DEA: 1; TNAP inh hi DEA: -2

How did COc1ccc(-c2[nH]ncc2CN2CCCN(c3ccccc3)CC2)c(F)c1 do in these assays?
Calb biofilm kill: 25; TNAP inh no acc: 28; TNAP act hi DEA: 1; TNAP inh hi DEA: -2

Results for COc1ccc(CNC(=O)Nc2ccc3c(c2)N(C)C(=O)CS3)cc1 ?
Calb biofilm kill: 15; TNAP inh no acc: -26; TNAP act hi DEA: 1; TNAP inh hi DEA: -5

Results for Cc1ccc2[nH]c(O)c(N=NC(N)=S)c2c1 ?
Calb biofilm kill: 29

What do the screens show for `CCNc1nc(NCC)nc(C(=O)OCCO)n1`?
TNAP inh no acc: -3; TNAP act hi DEA: 1; TNAP inh hi DEA: -1

How did CCCc1cc(=O)n2[nH]c(CCc3ccccc3)nc2n1 do in these assays?
TNAP inh no acc: 4; TNAP act hi DEA: 1; TNAP inh hi DEA: -5

What do the screens show for `CCOc1cccc(/C=N/NC(=S)Nc2ccccc2[N+](=O)[O-])c1O`?
Calb biofilm kill: 12; TNAP inh no acc: -99; TNAP act hi DEA: 0.9; TNAP inh hi DEA: 14

What do the screens show for `Cc1cc(C)c2c(N=NN(C)C)[nH]nc2n1`?
TNAP inh no acc: 52*; TNAP act hi DEA: 1; TNAP inh hi DEA: -2

Results for NC(=O)COc1ncn(-c2ccccc2)n1 ?
TNAP inh no acc: -18; TNAP act hi DEA: 1; TNAP inh hi DEA: -3

Results for Cc1csc(SCC(=O)NC(=O)NCCC(C)C)n1 ?
Calb biofilm kill: 9; TNAP inh no acc: -1; TNAP act hi DEA: 1.1; TNAP inh hi DEA: -8

What do the screens show for `Cc1ccc(S(=O)(=O)Oc2ccccc2/C=N/Nc2ccc(C(=O)O)cc2)cc1`?
Calb biofilm kill: 16

Results for CCn1c(=O)c(C(=O)NNS(=O)(=O)c2ccc(Br)cc2)c(O)c2ccccc21 ?
Calb biofilm kill: -6; TNAP inh no acc: -11; TNAP act hi DEA: 1.1; TNAP inh hi DEA: -6

Results for CCN(CC)c1ccc(NC(=O)Cn2c(C(C)NC(=O)c3ccc(C)cc3)nc3ccccc32)cc1 (configuration not stated) ?
Calb biofilm kill: 7; TNAP inh no acc: inactive; TNAP act hi DEA: 2.3*; TNAP inh hi DEA: -134

How did CCc1ccc2[nH]c(C(=O)Nc3ccc4c(c3)OCO4)cc2c1 do in these assays?
Calb biofilm kill: 13

How did CC(C)c1cc(C(=O)N/N=C/c2cccnc2)n[nH]1 do in these assays?
Calb biofilm kill: 15; TNAP inh no acc: 63*; TNAP act hi DEA: 1; TNAP inh hi DEA: 4

How did C=CCSc1n[nH]c(-c2ccc(OCCC)cc2)n1 do in these assays?
TNAP inh no acc: 50*; TNAP act hi DEA: 1; TNAP inh hi DEA: -1

What do the screens show for `COc1cc(/C=C2\SC(=S)N(Nc3ccccc3)C2=O)ccc1O`?
Calb biofilm kill: 16; TNAP inh no acc: 44; TNAP act hi DEA: 0.4; TNAP inh hi DEA: 55*

Results for Cc1[nH]c(=O)[nH]c(=O)c1S(=O)(=O)NCCc1ccc(S(N)(=O)=O)cc1 ?
TNAP inh no acc: 0; TNAP act hi DEA: 1; TNAP inh hi DEA: -4

What do the screens show for `CC(C)CCNC(=O)C(C)N(C(=O)c1snc(C(N)=O)c1N)c1cnc2ccccc2c1` (configuration not stated)?
Calb biofilm kill: -9; TNAP inh no acc: 62*; TNAP act hi DEA: 1; TNAP inh hi DEA: 3

Results for NC(=S)Nc1nc2ccccc2[nH]c1=O ?
TNAP inh no acc: 71*; TNAP act hi DEA: 0.8; TNAP inh hi DEA: 16

What do the screens show for `COc1ccc(-c2[nH]ncc2CN2CCN(Cc3cccs3)CC2)c(F)c1`?
Calb biofilm kill: 16; TNAP inh no acc: 63*; TNAP act hi DEA: 1; TNAP inh hi DEA: -5
